“And” between values parts separate entries of the source, which are not always exact repeats. Equal values may be shown once. Read-outs that look alike come from different tables or passages of the source.
What was measured:
[1] = test system: HIV-1 NL4-3 (wild-type) virus; experiment: microbe, parasite or virus in culture; assay type: cell-based
[2] = test system: HIV-1 RTMDR (RT L74V, M41L, V106A, T215Y); assay type: cell-based; conditions: TZM-bl cells; for Resistance fold change RTMDR: versus NL4-3(wt); for EC50: read-out: EC50 RTMDR
[3] = test system: HIV-1 NL4-3 K101E mutant; assay type: cell-based; conditions: TZM-bl cells; for Resistance fold change K101E: versus NL4-3(wt); for EC50: read-out: EC50 K101E
[4] = test system: HIV-1 NL4-3 E138K mutant; assay type: cell-based; conditions: TZM-bl cells; for Resistance fold change E138K: versus NL4-3(wt); for EC50: read-out: EC50 E138K
[5] = test system: HIV-1 IIIB (wt); experiment: HIV-1 infection assay using MT-2 cells; assay type: cell-based
Procedure, shortened: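 MT-2 cells (10^4/well) infected overnight with 100 TCID50 HIV-1 IIIB in RPMI 1640 plus 10% FBS, with or without graded concentrations of test compound. Medium then replaced with compound-free medium. On day 4 post-infection, supernatants mixed with equal volume 5% Triton X-100 and p24 antigen quantified by ELISA. EC50 calculated from percent inhibition of p24 production.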

[6] = test system: HIV-1 A17 (K103N and Y181C); assay type: cell-based; conditions: MT-2 cells; for Resistance fold change A17: versus IIIB (wt); for EC50: read-out: EC50 A17
[7] = test system: TZM-bl cells; experiment: CytoTox-Glo cytotoxicity assay; assay type: cell-based; conditions: one day, average of two independent tests
Procedure, shortened: (§1)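 Run alongside the antiviral assays. TZM-bl cells were cultured for one day with graded concentrations of test compound. Percent viable cells was determined with the CytoTox-Glo kit according to the manufacturer's protocol.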

[8] = Microsomal stability assay; assay type: in vitro ADME; conditions: 1 μM compound, 0.1 mg/mL human liver microsomes, 37 °C
[9] = Aqueous solubility measurement; assay type: physicochemical; conditions: triplicate; for Aqueous solubility pH 2.0: pH 2.0, HPLC method; for Aqueous solubility pH 7.4: pH 7.4, HPLC method
[10] = Log P measurement; assay type: physicochemical; conditions: measured at pH7.4 by HPLC method, triplicate
[11] = CytoTox-Glo cytotoxicity assay; assay type: cell-based; conditions: human, TZM-bl cells
Procedure, shortened: as §1

[12] = test system: HIV-1 RT multidrug-resistant (RTMDR) viral strain; conditions: read-out: EC50 RTMDR (prior studies); same assays for leads and drugs; cited from earlier work
[13] = test system: HIV-1 wild-type and resistant viral strains with RTMDR, K101E or E138K mutation; experiment: Text summary: antiviral potency over wild-type and resistant strains; assay type: cell-based
[14] = read-out: EC50 (NL4-3 infection of TZM-bl cells), mean ± SD, at least three independent experiments
[15] = read-out: EC50 NL4-3(wt), TZM-bl cells, Table 2
[16] = read-out: EC50 IIIB (wt), MT-2 cells

N#Cc1ccc(Nc2nc(Oc3c(Br)cc(C#N)cc3Br)ccc2N)cc1 [8a, 6-(4”-Cyano-2”,6”-dibromo)phenoxy-N^2-(4′-cyanophenyl)pyridin-2,3-diamine]
EC50 [1, 14]: 0.99 nM and 0.93 nM
EC50 [1, 15]: 0.93 nM
Resistance fold change RTMDR [2]: 2.6
EC50 [2]: 2.47 nM
Resistance fold change K101E [3]: 3.3
EC50 [3]: 3.09 nM
Resistance fold change E138K [4]: 5.8
EC50 [4]: 5.44 nM
EC50 [5, 16]: 12.4 nM
Resistance fold change A17 [6]: 30.8
EC50 [6]: 384 nM
CC50 [7]: 13200 nM
HLM t1/2 [8]: 41.66 min
Aqueous solubility pH 2.0 [9]: 0.79 μg/mL
Aqueous solubility pH 7.4 [9]: 0.72 μg/mL
log P [10]: 3.30

N#Cc1ccc(Nc2nc(Oc3c(F)cc(CO)cc3F)ccc2N)cc1 [6c, N^2-(4′-Cyanophenyl)amino-6-(2”,6”-difluoro-4”-hydroxymethyl)phenoxypyridine-3-amine]
EC50 [1, 14]: 57.1 ± 9.2 nM
CC50 [7]: > 27200 nM

N#C/C=C/c1cc(Cl)c(Oc2ccc(N)c(Nc3ccc(C#N)cc3)n2)c(Cl)c1 [8d, (E)-N^2-(4′-Cyanophenyl)amino-6-(4”-cyanovinyl-2”,6”-dichloro)phenoxypyridin-3-amine]
EC50 [1, 14]: 8.14 ± 2.49 nM
CC50 [7]: 10700 nM
HLM t1/2 [8]: 39.61 min
Aqueous solubility pH 2.0 [9]: 0.81 μg/mL
Aqueous solubility pH 7.4 [9]: 0.70 μg/mL
log P [10]: >5

N#Cc1ccc(Nc2nc(Oc3c(F)cc(/C=C/C(N)=O)cc3F)ccc2N)cc1 [6k, (E)-N^2-(4′-Cyanophenyl)amino-6-(2”,6”-difluoro-4”-(2-carbamoyl)vinyl)phenoxy pyridin-3-amine]
EC50 [1, 14]: 614 ± 118 nM
CC50 [7]: > 24600 nM

CC(=O)OCc1cc(F)c(Oc2ccc(N)c(Nc3ccc(C#N)cc3)n2)c(F)c1 [6d, N^2-(4′-Cyanophenyl)amino-6-(2”,6”-difluoro-4”-acetoxymethyl)phenoxypyridin-3-amine]
EC50 [1, 14]: 290 ± 46 nM

N#Cc1ccc(Nc2nc(Oc3c(F)cc(C#N)cc3F)ccc2N)cc1 [6f, N^2-(4′-Cyanophenyl)amino-6-(2”,6”-difluoro-4”-cyano)phenoxypyridin-3-amine]
EC50 [1, 14]: 5.16 ± 1.57 nM
CC50 [7]: > 9390 nM

Cc1cc(/C=C/C#N)cc(C)c1Nc1ccnc(Nc2ccc(C#N)cc2)n1 [1b, rilpivirine, reference compound]
EC50 ([1]; Human immunodeficiency virus 1, NL43, TZM-bl, read-out: EC50 NL4-3(wt)): 0.44 nM
EC50 ([5]; Human immunodeficiency virus 1, IIIB, MT2, read-out: EC50 IIIB (wt)): 0.49 nM
CC50 at 1 day [11]: 19400 nM
HLM t1/2 [8]: 39.52 min
EC50 [12]: 0.49 nM

N#C/C=C/c1cc(F)c(Oc2ccc(N)c(Nc3ccc(C#N)cc3)n2)c(F)c1 [6g, (E)-N^2-(4′-Cyanophenyl)amino-6-(4”-cyanovinyl-2”,6”-difluoro)phenoxypyridin-3-amine]
EC50 [1, 14]: 0.75 ± 0.18 nM
EC50 [1, 15]: 0.75 nM
Resistance fold change RTMDR [2]: 46.3
EC50 [2]: 34.7 nM
Resistance fold change K101E [3]: 9.6
EC50 [3]: 7.2 nM
Resistance fold change E138K [4]: 10.3
EC50 [4]: 7.71 nM
EC50 [5, 16]: 1.11 nM
Resistance fold change A17 [6]: > 450
EC50 [6]: > 500 nM
CC50 [7]: 11000 nM
HLM t1/2 [8]: 76.46 min
Aqueous solubility pH 2.0 [9]: 1.27 μg/mL
Aqueous solubility pH 7.4 [9]: 0.72 μg/mL
log P [10]: 3.48

N#Cc1ccc(Nc2nc(Oc3c(F)cc(Br)cc3F)ccc2N)cc1 [6b]
EC50 [1, 14]: 7.43 ± 1.1 nM
CC50 [7]: > 9590 nM

Cc1cc(C#N)cc(C)c1Oc1nc(Nc2ccc(C#N)cc2)nc(N)c1Br [1a, etravirine]
EC50 [12]: 1 nM

N#Cc1ccc(Nc2nc(Oc3c(F)cc(CCCO)cc3F)ccc2N)cc1 [6n, N^2-(4′-Cyanophenyl)amino-6-(2”,6”-difluoro-4”-(3-hydroxypropyl)phenoxy) pyridin-3-amine]
EC50 [1, 14]: 48 ± 9.8 nM
CC50 [7]: > 25200 nM

COc1cc(/C=C/C#N)ccc1Oc1ccc(N)c(Nc2ccc(C#N)cc2)n1 [8e, (E)-N^2-(4′-Cyanophenyl)amino-6-(2”-methoxy-4”-cyanovinyl)phenoxypyridin-3-amine]
EC50 [1, 14]: 16.7 ± 4.33 nM
CC50 [7]: > 20600 nM

CC(=O)CCc1cc(F)c(Oc2ccc(N)c(Nc3ccc(C#N)cc3)n2)c(F)c1 [6i, N^2-(4′-Cyanophenyl)amino-6-(2”,6”-difluoro-4”-(3-oxobutyl)phenoxy)pyridin-3-amine]
EC50 [1, 14]: 4.66 ± 0.95 nM
CC50 [7]: > 9800 nM

N#CCCc1cc(F)c(Oc2ccc(N)c(Nc3ccc(C#N)cc3)n2)c(F)c1 [6l, 6-(4”-(2-Cyanoethyl)-2”,6”-difluoro)phenoxy-N^2-(4′-cyanophenyl)aminopyridin-3-amine]
EC50 [1, 14]: 2.81 ± 0.59 nM
CC50 [7]: > 10200 nM

N#Cc1ccc(Nc2nc(Oc3c(F)cccc3F)ccc2N)cc1 [6a, N^2-(4′-Cyanophenyl)amino-6-(2”,6”-difluoro)phenoxypyridin-3-amine]
EC50 [1, 14]: 6.78 ± 1.18 nM
EC50 [1, 15]: 6.78 nM
Resistance fold change RTMDR [2]: 0.52
EC50 [2]: 3.55 nM
Resistance fold change K101E [3]: 7.82
EC50 [3]: 53 nM
Resistance fold change E138K [4]: 4.3
EC50 [4]: > 29 nM
CC50 [7]: 19200 nM
HLM t1/2 [8]: 44.01 min
Aqueous solubility pH 2.0 [9]: 8.42 μg/mL
Aqueous solubility pH 7.4 [9]: 1.58 μg/mL
log P [10]: >5

COc1cc(/C=C/C#N)cc(Br)c1Oc1ccc(N)c(Nc2ccc(C#N)cc2)n1 [8c, (E)-6-(2”-Bromo-4”-cyanovinyl-6”-methoxy)phenoxy-N^2-(4′-cyanophenyl) pyridin-2,3-diamine]
EC50 [1, 14]: 3.25 ± 0.89 nM
EC50 [1, 15]: 3.25 nM
Resistance fold change RTMDR [2]: 1.1
EC50 [2]: 3.46 nM
Resistance fold change K101E [3]: 1.2
EC50 [3]: 3.9 nM
Resistance fold change E138K [4]: 2.1
EC50 [4]: 6.93 nM
EC50 [5, 16]: 4.53 nM
Resistance fold change A17 [6]: 18.6
EC50 [6]: 84.4 nM
CC50 [7]: 21000 nM
HLM t1/2 [8]: 54.7 min and 54.71 min
Aqueous solubility pH 2.0 [9]: 0.82 μg/mL
Aqueous solubility pH 7.4 [9]: 0.50 μg/mL
log P [10]: 3.31
resistance fold change (RFC), range over resistant strains [13]: 1.1–2.1

N#C/C(=C\c1cc(F)c(Oc2ccc(N)c(Nc3ccc(C#N)cc3)n2)c(F)c1)C(N)=O [6h, (E)-6-[4”-(3-Amino-2-cyano-3-oxoprop-1-enyl)-2”,6”-difluoro]phenoxy-N^2-(4′-cyanophenyl)pyridin-2,3-diamine]
EC50 [1, 14]: 370 ± 59 nM
CC50 [7]: 15800 nM

CCCOC(=O)c1cc(F)c(Oc2ccc(N)c(Nc3ccc(C#N)cc3)n2)c(F)c1 [6j, N^2-(4′-Cyanophenyl)amino-6-(2”,6”-difluoro-4”-propylcarbmethoxy)phenoxypyr idin-3-amine]
EC50 [1, 14]: 99 ± 19 nM
CC50 [7]: 15300 nM

N^2-(4′-Cyanophenyl)amino-6-(4”-(2-cyano)propylcarbamoyl-2”,6”-difluoro)phen oxypyridin-3-amine [6m]
EC50 [1, 14]: 350 ± 52 nM
CC50 [7]: 15100 nM

N#C/C=C/c1cc(Br)c(Oc2ccc(N)c(Nc3ccc(C#N)cc3)n2)c(Br)c1 [8b, (E)-N^2-(4′-Cyanophenyl)amino-6-(4”-cyanovinyl-2”,6”-dibromo)phenoxypyridin-3-diamine]
EC50 [1, 14]: 0.33 ± 0.09 nM
EC50 [1, 15]: 0.33 nM
Resistance fold change RTMDR [2]: 2.2
EC50 [2]: 0.74 nM
Resistance fold change K101E [3]: 23.1
EC50 [3]: 7.63 nM
Resistance fold change E138K [4]: 12.4
EC50 [4]: 4.11 nM
EC50 [5, 16]: 3.04 nM
Resistance fold change A17 [6]: 65.7
EC50 [6]: 200 nM
CC50 [7]: 8220 nM
HLM t1/2 [8]: 21.87 min
Aqueous solubility pH 2.0 [9]: 0.63 μg/mL
Aqueous solubility pH 7.4 [9]: 0.62 μg/mL
log P [10]: 3.55

N#Cc1ccc(Nc2nc(Oc3c(F)cc(C=NO)cc3F)ccc2N)cc1 [6e, N^2-(4′-Cyanophenyl)amino-6-(2”,6”-difluoro-4”-(hydroxyimino)methyl)phenoxy pyridin-3-amine]
EC50 [1, 14]: 261 ± 55.1 nM
CC50 [7]: > 26200 nM
